Measured values taken from publication PMC9907071 (Proceedings of the National Academy of Sciences of the …, 2022).
Values after ≈ are worked out from the molar mass of the structure shown. Values joined by “and” are separate entries in the source; they are usually repeats but may differ in a detail not shown here. Identical values can stand only once. Like-named read-outs stand apart in the source and are kept apart here.

Key:
AbDHODH = biological target: T1, AbDHODH (Acinetobacter baumannii, UniProt B7GZW7); experiment: AbDHODH steady-state rate assay; format: biochemical
T1 sequence (B7GZW7 1-334): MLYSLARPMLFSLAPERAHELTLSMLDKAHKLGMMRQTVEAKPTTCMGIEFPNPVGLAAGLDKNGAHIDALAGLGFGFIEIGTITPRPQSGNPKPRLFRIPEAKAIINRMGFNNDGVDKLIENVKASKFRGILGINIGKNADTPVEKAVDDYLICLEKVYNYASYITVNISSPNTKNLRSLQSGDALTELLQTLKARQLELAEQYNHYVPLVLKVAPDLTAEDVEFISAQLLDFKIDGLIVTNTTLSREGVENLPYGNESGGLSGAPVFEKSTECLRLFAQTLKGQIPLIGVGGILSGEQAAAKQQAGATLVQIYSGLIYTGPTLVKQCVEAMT

A. baumannii AB307-0294 = experiment: Antimicrobial susceptibility testing in MM; format: cell-based, Acinetobacter baumannii; settings: for EC50: Acinetobacter baumannii, AB3070294, 24 h, read-out: AB307 EC50; for uracil rescue of growth: AB307, 0.2 mM uracil; for cidal or static activity by CFU vs initial inoculum: AB307 and HUMC1, DSM186 at >1 µg/mL, DSM161 at highest concentrations assessed
[1] = tested on: A. baumannii HUMC1 (CR-XDR); experiment: Antimicrobial susceptibility testing in MM; format: cell-based, Acinetobacter baumannii; settings: for EC50 / MIC: Acinetobacter baumannii, 24 h; for EC50: read-out: HUMC EC50
HsDHODH [2] = biological target: T2, HsDHODH (Homo sapiens, UniProt Q02127); settings: read-out: HsDHODH IC50; previously reported; ref [25], [27]; cited from earlier work
A. baumannii LAC-4 (MDR) = experiment: Antimicrobial susceptibility testing in MM; format: cell-based; settings: Acinetobacter baumannii, 24 h; for EC50: read-out: LAC-4 EC50; for MIC: read-out: LAC-4 MIC
How it was run: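 Overnight (18 h) cultures in minimal medium (MM) plus casamino acids were diluted 1:1,000 and titred on LB plates. Test compound (in DMSO) was added at various concentrations, giving about 5 × 10^5 CFU/mL final. Medium-only and DMSO wells served as controls. Plates were shaken at 37 °C for 24 h, reading Å600 every 15 min. […] There were 2–4 technical replicates per concentration, and results are mean ± SEM of multiple independent studies.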

A. baumannii AB307 [3] = experiment: Time-kill assay; format: cell-based, Acinetobacter baumannii; settings: DSM186 1 µg/mL, DSM161 17.5 µg/mL, meropenem 1 µg/mL
How it was run: (§1)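 Time-kill assays were run in pyrimidine-deficient MM at a fixed compound concentration: 1 µg/mL (2.9 µM) or 17.5 µg/mL (50 µM). Untreated and meropenem 1 µg/mL (2.6 µM) comparators were included. CFU was enumerated over time against the starting inoculum. Data are mean ± SEM of 2–4 independent studies, each with 2–5 technical replicates.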

A. baumannii AB307ΔpyrD = experiment: Time-kill assay; format: cell-based, Acinetobacter baumannii; settings: pyrimidine-deficient medium
[4] = tested on: A. baumannii AB307-0294 isolates; experiment: Susceptibility of AB307-0294 isolates recovered from DSM161-treated mice; format: cell-based, Acinetobacter baumannii; settings: eight independent colonies of AB307 from three animals
How it was run: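 Neutropenic BALB/c mice were infected in the thigh with AB307 and given test compound orally at 100 mg/kg at 0 and 12 h. Eight independent colonies were recovered from three sites in three animals and retested. MIC was determined by CFU at 24 h in MM, defined as growth within ± ½ log of the starting inoculum.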

HsDHODH [5] = biological target: T2, HsDHODH; experiment: biochemical
A. baumannii HUMC1 = experiment: Time-kill assay; format: cell-based, Acinetobacter baumannii; settings: DSM186 1 µg/mL, meropenem 1 µg/mL
How it was run: as §1

A. baumannii AB307 [6] = experiment: Efflux and permeability assay; format: cell-based, Acinetobacter baumannii; settings: DSM186 0.015 µg/mL
A. baumannii strains = experiment: DSM186 on a panel of A. baumannii strains; format: cell-based, Acinetobacter baumannii; settings: for MIC: Acinetobacter baumannii
Microsomal stability [7] = format: in vitro ADME; settings: human liver microsomes
Microsomal stability [8] = format: in vitro ADME; settings: mouse microsomes
[9] = read-out: MIC as measured by CFU

T2 sequence (Q02127 whole entry): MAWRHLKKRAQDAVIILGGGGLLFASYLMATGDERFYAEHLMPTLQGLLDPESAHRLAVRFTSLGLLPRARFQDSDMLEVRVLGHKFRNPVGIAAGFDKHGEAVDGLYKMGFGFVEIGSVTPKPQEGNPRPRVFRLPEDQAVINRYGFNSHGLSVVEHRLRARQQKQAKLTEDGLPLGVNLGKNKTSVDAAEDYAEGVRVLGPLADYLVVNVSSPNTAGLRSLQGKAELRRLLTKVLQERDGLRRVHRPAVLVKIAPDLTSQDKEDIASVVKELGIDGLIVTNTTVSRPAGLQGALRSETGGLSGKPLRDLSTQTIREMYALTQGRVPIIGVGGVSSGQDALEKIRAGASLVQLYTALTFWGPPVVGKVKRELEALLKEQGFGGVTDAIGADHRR

Structure (SMILES)	IC50 (AbDHODH) [nM]	EC50 (A. baumannii AB307-0294) [nM]	EC50 [1] [nM]	MIC ([1]; read-out: HUMC MIC)	uracil rescue of growth (A. baumannii AB307-0294)	EC50 (A. baumannii LAC-4 (MDR)) [nM]	MIC (A. baumannii LAC-4 (MDR))	time-kill: CFU over time vs starting inoculum (A. baumannii AB307 [3])	also measured
Cc1cc(Nc2ccc(C(F)(F)F)c(F)c2)n2ncnc2n1 [DSM125]	910 ± 70	9600	34000	51 µM and 16 µg/mL	–	–	–	–	IC50 (HsDHODH [2]): > 100000 nM
Cc1cc(Nc2ccc(S(F)(F)(F)(F)F)cc2)n2ncnc2n1 [DSM161]	300 ± 110	1400 ± 300	8400 ± 850	25 µM and 8.8 µg/mL	uracil rescue was also demonstrated	4400 ± 470	25 µM and 8.8 µg/mL	decreased below the starting inoculum	cidal or static activity by CFU vs initial inoculum (A. baumannii AB307-0294): bacteriostatic; fold MIC by CFU higher than MIC by absorbance assay (A. baumannii AB307-0294; both strains (AB307, HUMC1)): 10 fold; MIC [1, 9]: 50 µM and 17.5 µg/mL; fold difference in potency, drug-resistant strains vs drug-sensitive AB307 ([1]; HUMC1 and LAC-4 vs AB307): 3–6 fold; time-kill: killing of DHODH deletion mutant (A. baumannii AB307ΔpyrD): neither DSM186 nor DSM161 caused increased killing; change in MIC (by CFU) of colonies recovered from treated animals [4]: no change in MIC; IC50 (HsDHODH [2]): > 100000 nM
Cc1cc(Nc2ccc(S(F)(F)(F)(F)F)cc2)n2ccnc2n1 [DSM186]	28 ± 3.8	53 ± 8.2	170 ± 3.3	0.78 µM and 0.27 µg/mL	rescued by the addition of uracil	170 ± 33	1.3 µM and 0.45 µg/mL	decreased below the starting inoculum	IC50 (HsDHODH [5]): > 100000 nM; cidal or static activity by CFU vs initial inoculum (A. baumannii AB307-0294): cidal activity; MIC [1, 9]: 1.6 µM and 0.55 µg/mL; uracil rescue of growth ([1]; HUMC1, 0.2 mM uracil): rescued by the addition of uracil; time-kill: CFU over time vs starting inoculum (A. baumannii HUMC1): decreased below the starting inoculum; time-kill: killing of DHODH deletion mutant (A. baumannii AB307ΔpyrD): neither DSM186 nor DSM161 caused increased killing; effect of combination of PAβN and PMBN on activity (A. baumannii AB307 [6]): less active than PMBN alone; effect of efflux inhibitor PAβN on activity (A. baumannii AB307 [6]; PAβN 70 µg/mL): somewhat increased the activity; effect of permeability-increasing agent PMBN on activity (A. baumannii AB307 [6]; PMBN 64 µg/mL): somewhat increased the activity; concentration inhibiting growth by CFU (A. baumannii strains; 17/23 strains, relative to starting inoculum (± ½ log) at 24 h): 1 µg/mL and 2.9 µM; activity across strains tested (A. baumannii strains; 30 strains including 12 CR-XDR isolates): active against all the 30 strains tested; MIC (A. baumannii strains; read-out: MIC assessed by Å600): 0.11 to 1.09 µg/mL (≈ 0.314 to 3.11 µM); MIC (A. baumannii strains; read-out: minimal inhibitory concentration): ≤ 1 µg/mL; concentration inhibiting growth by CFU (A. baumannii strains; remaining six strains): 2 µg/mL and 5.8 µM; metabolic stability (Microsomal stability [7]): metabolically stable; metabolic stability (Microsomal stability [8]): less stable
Cc1cc(Nc2ccc3c(c2)CCCC3)n2ccnc2n1 [DSM187]	170	–	–	–	–	–	–	–	–
Cc1cc(Nc2ccc(C(F)(F)F)cc2)c2ccccc2n1 [DSM250]	85 ± 15	380 ± 140	–	–	uracil rescue was also demonstrated	1600	12.5 µM and 3.8 µg/mL	–	IC50 (HsDHODH [5]): > 100000 nM; concentrations showing some off-target activity (A. baumannii AB307-0294; AB307, uracil rescue study): above 10 µM
Cc1cc(Nc2ccc(S(F)(F)(F)(F)F)cc2)n2nc(C(C)(F)F)nc2n1 [DSM265]	590 ± 160	2700 ± 210	–	–	uracil rescue was also demonstrated	–	–	–	–
C[C@@H](O)[C@H]1C(=O)N2C(C(=O)O)=C(S[C@@H]3CN[C@H](C(=O)N(C)C)C3)[C@H](C)[C@H]12 [meropenem, reference compound]	–	–	–	–	–	–	–	decreased below the starting inoculum	–
